SENP7 block = blocks the human protease SENP7; recombinant SENP7, Z-RLRGG-aminoluciferin luminescence, 40 min; 330,000 tested, 1.5% active; Q9BQF6; inhibition, % at 5 µM;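 active = inhibition above about 50% at the single test dose, limit read from the data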;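 also: plate controls were DMSO with enzyme for no effect and no enzyme buffer wells for full effect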
Target sequence (Q9BQF6 706-1050 limits assumed): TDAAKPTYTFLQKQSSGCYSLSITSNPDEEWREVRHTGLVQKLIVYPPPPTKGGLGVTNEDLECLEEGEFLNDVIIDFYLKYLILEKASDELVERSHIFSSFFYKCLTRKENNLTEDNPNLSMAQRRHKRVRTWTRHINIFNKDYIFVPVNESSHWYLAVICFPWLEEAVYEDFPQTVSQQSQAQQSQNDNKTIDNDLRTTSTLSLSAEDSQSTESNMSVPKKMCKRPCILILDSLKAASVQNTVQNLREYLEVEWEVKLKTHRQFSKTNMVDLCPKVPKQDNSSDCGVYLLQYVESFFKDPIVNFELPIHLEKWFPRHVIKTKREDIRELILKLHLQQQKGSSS
SENP6 inh = blocks the human protease SENP6; Recombinant SENP6 catalytic domain, aminoluciferin luminescence; inhibition, % at 10 µM; 330,000 tested, 1.8% active; AID 2599;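 active = inhibition above about 50% at the single tested dose, limit read from the data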;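 also: plate controls were DMSO wells with enzyme for no effect and DMSO wells lacking enzyme for full effect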
HSP90 inh = HSP90 refolding inhibition in rabbit reticulocyte lysate; 290,000 tested, 0.91% active; luciferase refolding luminescence, 3 h; inhibition, % at 5.6 µM; AID 1789;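 active = inhibition above the screen-wide mean plus 3 SD, computed separately per campaign, cut at about 16% in these data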;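 also: 0% = DMSO wells and 100% = 60 µM geldanamycin wells; inhibitors lower the luminescence because luciferase stays unfolded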
SENP8 block-1 = blocks human SENP8 cleavage of Nedd8 substrate; 360,000 tested, 0.64% active; AID 602440; inhibition, % at 20 µM; recombinant SENP8, Nedd8 substrate fluorescence; Q96LD8; in the data active = inhibition mostly above about 40%, no sharp cut-off; inactive = mostly below about 27%
Target sequence (Q96LD8 whole entry, looked up): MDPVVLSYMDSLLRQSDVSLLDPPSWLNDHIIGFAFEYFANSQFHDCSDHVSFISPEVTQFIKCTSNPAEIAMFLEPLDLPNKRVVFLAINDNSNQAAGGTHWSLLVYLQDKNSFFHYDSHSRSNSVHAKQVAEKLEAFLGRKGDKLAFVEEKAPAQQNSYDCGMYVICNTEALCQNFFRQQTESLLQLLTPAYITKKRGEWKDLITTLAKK
SENP8 block-2 = inhibitors of human SENP8 protease. Q96LD8. inhibition, % at 10 µM. 330,000 tested, 1.2% active. AID 2540. purified SENP8, Z-RLRGG-aminoluciferin cleavage, luminescence; in the data active = inhibition above about 50%
SENP1 FRET inh = blocks the human SENP1 SUMO protease catalytic domain; recombinant SENP1 catalytic domain, CyPet-SUMO1-YPet FRET cleavage; Q9P0U3; inhibition, % at 10 µM; 360,000 tested, 0.21% active;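 active = inhibition at least 30% at 10 µM, raw YFP signal under a set limit, fluorescence ratio 0.5 to 1.5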;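 also: 0% = enzyme with DMSO and 100% = no enzyme wells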
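System: Recombinant human SENP1 catalytic domain, His6-tagged | Incubation: Enzyme reaction for 50 min at room temperature, dark | Medium: Tris pH 8 with BME, BSA, NP40 and catalase | Also added: 25 nM SUMO1 FRET substrate | Compound: 10 µM single point, 0.5% DMSO | Measured by: FRET fluorescence in CFP and YFP emission channels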
SENP8 conf = confirmation of human SENP8 protease inhibitors; shares compounds with SENP7 block; Recombinant SENP8, Z-RLRGG-aminoluciferin luminescence, 60 min; inhibition, % at 12.5 µM; 6,200 tested, 40% active;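 active = mean inhibition across replicates above about 50%, limit read from the data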
SENP6 conf = human SENP6 inhibition, confirmed; shares compounds with SENP7 block; recombinant SENP6, Z-RLRGG-aminoluciferin luminescence; AID 488915; inhibition, % at 12.5 µM; 6,200 tested, 58% active
SENP7 conf = human SENP7 inhibition, confirmed | inhibition, % at 12.5 µM | shares compounds with SENP7 block | 6,200 tested, 69% active | AID 488917 | recombinant SENP7, Z-RLRGG-aminoluciferin luminescence, 40 min
Casp3 SENP sel = selectivity test for SENP inhibitors: human caspase-3 inhibition | shares compounds with SENP7 block | 6,200 tested, 60% active | purified caspase-3, Z-DEVD-aminoluciferin luminescence, 60 min | inhibition, % at 12.5 µM;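 active = mean inhibition above about 50%, limit read from the data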;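 also: plate controls were enzyme with DMSO for no effect and wells without caspase-3 for full effect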
SENP luc ctr = counter-screen for SENP inhibitors: luminescence interference | shares compounds with SENP7 block | Pre-incubated SENP8/Z-RLRGG-aminoluciferin, luciferase luminescence interference | inhibition, % at 12.5 µM | 6,200 tested, 39% active | AID 488919;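 active = mean inhibition above about 50% when retested at one dose, limit read from the data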;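 also: plate controls were DMSO wells with completed reaction for no effect and substrate without enzyme for full effect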
Numbers without * were called inactive. Hits are enriched below; roughly 2.9% of the tested compounds scored in any of these assays.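 The calls were made as follows, unless noted: active = mean inhibition above about 50% in the one-dose retest (limit read from the data); inactive = the rest.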

How did CC(C)(C)c1ccc(/C=N/NC(=O)c2ccccn2)cc1 do in these assays?
SENP7 block: 79*; SENP6 inh: 33; HSP90 inh: 11; SENP8 block-1: 18; SENP8 block-2: 59*; SENP1 FRET inh: 0; SENP8 conf: 10; SENP6 conf: 25; SENP7 conf: 33; Casp3 SENP sel: 40; SENP luc ctr: 6

How did CCC(C)(CC(=O)Nc1nccs1)c1ccccc1 (stereo not given) do in these assays?
SENP7 block: 3; SENP6 inh: -12; HSP90 inh: -2; SENP8 block-1: 14; SENP8 block-2: -4; SENP1 FRET inh: 0

What do the screens show for `O=C1c2ccccc2C(=O)C1c1ccc(Cl)cc1`?
SENP7 block: 0; SENP6 inh: 82*; HSP90 inh: 1; SENP8 block-1: 11; SENP8 block-2: 77*; SENP1 FRET inh: 2; SENP8 conf: 89*; SENP6 conf: 92*; SENP7 conf: 99*; Casp3 SENP sel: 89*; SENP luc ctr: 88*

Results for Cn1c(=O)n(C)c2cc(NC(=O)c3ccc(F)cc3)ccc21 ?
SENP7 block: 3; SENP6 inh: -28; HSP90 inh: -1; SENP8 block-1: 21; SENP8 block-2: -7; SENP1 FRET inh: 0

What do the screens show for `COc1ccc(S(=O)(=O)N2CCN=C2SCc2cccc(C)c2)cc1`?
SENP7 block: -10; SENP6 inh: 4; HSP90 inh: 4; SENP8 block-1: 5; SENP8 block-2: -1; SENP1 FRET inh: 2

How did C[C@H](NC(=O)OC(C)(C)C)C(=O)N/N=C/c1cccc2nccnc12 do in these assays?
SENP7 block: 4; SENP6 inh: 8; HSP90 inh: 5; SENP8 block-1: -12; SENP8 block-2: -5; SENP1 FRET inh: 1

Results for Cc1cc(N/C=C/C(=O)c2ccccc2)ccc1Br ?
SENP7 block: 80*; SENP6 inh: 67*; HSP90 inh: 2; SENP8 block-1: -230; SENP8 block-2: 62*; SENP1 FRET inh: -84; SENP8 conf: 24; SENP6 conf: 16; SENP7 conf: 7; Casp3 SENP sel: 38; SENP luc ctr: 1

What do the screens show for `CC(C)Oc1ccccc1C1CC(=O)Nc2c1c(=O)n(C)c(=O)n2C` (stereo not given)?
SENP7 block: 10; SENP6 inh: -7; HSP90 inh: 5; SENP8 block-2: -12

What do the screens show for `Brc1ccc(-c2cnc(-c3cccs3)o2)cc1`?
SENP7 block: 62*; SENP6 inh: 69*; HSP90 inh: -3; SENP8 block-1: -370; SENP8 block-2: 41; SENP1 FRET inh: -1; SENP8 conf: 56*; SENP6 conf: 67*; SENP7 conf: 86*; Casp3 SENP sel: 36; SENP luc ctr: 47

How did O=C(O)c1ccc(COc2ccc(Cl)cc2)o1 do in these assays?
SENP7 block: 82*; SENP6 inh: 79*; HSP90 inh: 0; SENP8 block-1: 16; SENP8 block-2: 80*; SENP1 FRET inh: -1; SENP8 conf: 91*; SENP6 conf: 90*; SENP7 conf: 97*; Casp3 SENP sel: 32; SENP luc ctr: 89*

What do the screens show for `Cc1cc(C=C2C(=O)c3ccccc3C2=O)c(C)n1-c1cccc(C(=O)O)c1`?
SENP7 block: 51*; SENP6 inh: 91*; HSP90 inh: 0; SENP8 block-1: -9; SENP8 block-2: 90*; SENP1 FRET inh: -26; SENP8 conf: 97*; SENP6 conf: 98*; SENP7 conf: 101*; Casp3 SENP sel: 95*; SENP luc ctr: 92*

What do the screens show for `Cc1c(C=O)c(Cl)n(C)c(=O)c1C#N`?
SENP7 block: 74*; SENP6 inh: 2; HSP90 inh: 0; SENP8 block-1: -46; SENP8 block-2: 41; SENP1 FRET inh: -101; SENP8 conf: 17; SENP6 conf: 22; SENP7 conf: 9; Casp3 SENP sel: 2; SENP luc ctr: 2

Results for CCOC(=O)/C(=C/c1c(C)n(C)c2ccc([N+](=O)[O-])cc12)C(C)=O ?
SENP7 block: -5; SENP6 inh: -2; HSP90 inh: -4; SENP8 block-1: 21; SENP8 block-2: 0; SENP1 FRET inh: 3

How did CC(=O)Nc1ccc2nc(-c3ccccc3)cn2c1 do in these assays?
SENP7 block: 1; SENP6 inh: 1; HSP90 inh: 11; SENP8 block-1: -386; SENP8 block-2: 10; SENP1 FRET inh: 4

Results for CCn1c2nc(SCCN3CCOCC3)nnc2c2cc(C)cc(C)c21 ?
SENP7 block: 0; SENP6 inh: 18; HSP90 inh: -1; SENP8 block-1: 19; SENP8 block-2: 9; SENP1 FRET inh: 0

What do the screens show for `Cc1[nH]n(C(N)=S)c(=O)c1N=Nc1ccc(Br)cc1`?
SENP7 block: 82*; SENP6 inh: 93*; HSP90 inh: 11; SENP8 block-1: 28; SENP8 block-2: 92*; SENP1 FRET inh: 5; SENP8 conf: -8; SENP6 conf: 10; SENP7 conf: 20; Casp3 SENP sel: 26; SENP luc ctr: -2

Results for CN(C(=O)c1ccc(-c2ccccc2)cc1)C1CCCCC1 ?
SENP7 block: 29; SENP6 inh: 61*; SENP8 block-1: 7; SENP8 block-2: 37; SENP1 FRET inh: 0; SENP8 conf: 14; SENP6 conf: 20; SENP7 conf: 30; Casp3 SENP sel: 22; SENP luc ctr: 4

What do the screens show for `CCCN(C(=O)Cc1ccc(S(=O)(=O)N2CCOCC2)s1)c1c(N)n(Cc2ccccc2)c(=O)[nH]c1=O`?
SENP7 block: -8; SENP6 inh: -5; HSP90 inh: -5; SENP8 block-1: -98; SENP8 block-2: 12; SENP1 FRET inh: -25

What do the screens show for `O=C1c2ccccc2C(=O)N1CCSc1ccccc1`?
SENP7 block: 41; SENP6 inh: 60*; HSP90 inh: 1; SENP8 block-1: 20; SENP8 block-2: 8; SENP1 FRET inh: 4; SENP8 conf: 26; SENP6 conf: 25; SENP7 conf: 72*; Casp3 SENP sel: 50; SENP luc ctr: 48

High-throughput results: PubChem, several laboratories
